Screens deposited in PubChem BioAssay by Sanford-Burnham Center for Chemical Genomics.
Most compounds without a hit are left out; they make up all but 1.5% or so of the library.
CCR6 antag = antagonists of human CCR6 receptor | P51684 | CHO-K1 CCR6 PathHunter beta-arrestin, luminescence, CCL20-stimulated | inhibition, % at 20 µM | hit rate 0.49% among 340,000 | AID 493098;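 active = compounds whose inhibition of the agonist-driven luminescence signal at 20 µM reaches about 50%, limit read from the data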;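 note: cells stimulated with CCL20 at 14 nM final; plate controls were DMSO with CCL20 for no effect and DMSO without agonist for full effect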
APJ antag = antagonists of human APJ apelin receptor. AID 2521. P35414. CHO-K1 APJ beta-arrestin complementation, luminescence. hit rate 0.32% among 330,000. inhibition, % at 20 µM;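 active = inhibition above about 40% at 20 µM, limit read from the data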;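 note: cells challenged with 10 nM apelin-13 agonist together with compound; plate controls were apelin-13 plus DMSO wells for no effect and DMSO wells lacking apelin-13 for full effect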
EBI2 block = blocks human EBI2 receptor beta-arrestin signaling; hit rate 0.81% among 360,000; EBI2 beta-arrestin recruitment, luminescence, 7a,25-OHC stimulated; inhibition, % at 5 µM; P32249; in the data active = inhibition above about 38%;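 note: enzyme fragment complementation signal reports receptor beta-arrestin coupling in cells; 0% = agonist plus DMSO wells and 100% = wells without agonist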
CXCR6 inh = blocks human CXCR6 beta-arrestin recruitment; O00574; CHO-K1 PathHunter CXCR6 beta-arrestin, luminescence; inhibition, % at 20 µM; hit rate 0.36% among 360,000; AID 602244; in the data active = inhibition above about 34%, passing the limit was not always enough;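 note: antagonist mode with CXCL16 agonist at 10 nM final; 0% = 10 nM CXCL16 with DMSO and 100% = unstimulated wells without agonist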
Target sequence (O00574 whole entry, looked up): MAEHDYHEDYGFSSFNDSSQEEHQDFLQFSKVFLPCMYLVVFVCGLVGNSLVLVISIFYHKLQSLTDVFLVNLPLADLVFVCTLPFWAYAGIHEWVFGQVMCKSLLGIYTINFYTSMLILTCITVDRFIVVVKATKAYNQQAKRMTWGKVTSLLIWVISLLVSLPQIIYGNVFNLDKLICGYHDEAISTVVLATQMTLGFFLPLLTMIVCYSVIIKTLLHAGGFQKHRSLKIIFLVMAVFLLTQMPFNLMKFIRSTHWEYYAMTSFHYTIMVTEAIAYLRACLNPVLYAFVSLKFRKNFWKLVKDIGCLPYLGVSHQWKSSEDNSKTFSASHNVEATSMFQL
APJ ag = activates the human apelin receptor APJ | CHO-K1 APJ PathHunter beta-arrestin, luminescence; 0% DMSO wells, 100% apelin | activation, % at 20 µM | hit rate 0.11% among 330,000 | AID 2520;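 active = activation more than six SD over the plate average, tested at 20 µM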;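 note: 0% = DMSO alone and 100% = apelin-13 at 10 nM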
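Test system: CHO-K1 APJ beta-arrestin complementation cell line | Compound: Single test compound dose, 20 µM final, 1% DMSO | Incubation: Compound 90 min 25 °C, reagent 1 h | Measured by: beta-gal luminescence | Read-out basis: APJ–arrestin association signal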
EBI2 antag conf = EBI2 (human) antagonism, single concentration confirmation | shares compounds with EBI2 block | inhibition, % at 5 µM | EBI2 beta-arrestin luminescence, 7a,25-OHC antagonism | hit rate 29% among 2,400;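 active = inhibition of at least 50%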
EBI2 ag = counter-screen for EBI2 antagonists: EBI2 agonist activity; shares compounds with EBI2 block; 2,400 tested, under 10 active; activation, % at 5 µM; EBI2-expressing cells, agonist mode, luminescence, 60 min; 0% vehicle, 100% 7α,25-dihydroxycholesterol control; AID 652000;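 active = activation of at least 50%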
bGal counter = counter-screen for EBI2 antagonists: E. coli beta-galactosidase inhibition | shares compounds with EBI2 block | purified beta-galactosidase, luminescent Galacton Star, 15 min | inhibition, % at 5 µM | hit rate 1% among 2,400 | AID 652176;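 active = replicate-average signal at least 3 plate SD below neutral wells, shown as high inhibition, flagging enzyme-inhibiting false positives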;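 note: 0% = DMSO wells with enzyme and 100% = wells lacking enzyme; higher means stronger loss of beta-gal luminescence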
An asterisk follows results filed as active; . = no result shown.

SMILES	CCR6 antag	APJ antag	EBI2 block	CXCR6 inh	APJ ag	EBI2 antag conf	EBI2 ag	bGal counter
CN1CCN(C(=O)c2ccc(Cl)cc2)CC1	4	-6	-1	4	0	.	.	.
CCOc1ccc(N2CC(C(=O)Nc3cccc(S(=O)(=O)N4CCCCC4)c3)CC2=O)cc1 (stereo not drawn)	-16	-8	39	-5	-1	.	.	.
CSC1=C(C#N)C(c2ccccc2Cl)C(C(C)=O)=C(C)N1 (stereo not drawn)	-3	10	65*	8	-1	48	3	10
CC1N(O)C(c2ccc(Cl)cc2Cl)N(O)C1(C)C (stereo not drawn)	46	-5	-3	4	-1	.	.	.
Cc1cccc(OCc2nnc(SCC(=O)N3c4ccccc4CCc4ccccc43)o2)c1	19	2	52*	4	-2	5	0	3
COc1cc(NC(=O)COC(=O)CC(NC(C)=O)c2ccccc2)cc(OC)c1 (stereo not drawn)	15	10	0	7	2	.	.	.
O=C(COc1ccccc1)N1CCN(C(=O)c2ccc([N+](=O)[O-])cc2)CC1	1	-13	53*	1	-3	38	2	-6
Cc1ccc(OCC(O)CN2CCN(CC(O)COc3ccc(C)cc3)CC2)cc1 (stereo not drawn)	4	12	45*	1	-3	21	0	4
COc1ccc(NC(=O)Nc2cnccn2)cc1OC	-10	-1	5	3	-2	.	.	.
Cc1ccc2oc(=O)c3cnn(CC(=O)N(CCC(C)C)Cc4ccco4)c3c2c1	6	3	86*	3	3	76*	2	-2
COc1cccc(N2CCN(C(=O)c3cc4cc(Cl)ccc4[nH]3)CC2)c1	5	-4	51*	-4	0	41	1	6
Nc1c(Cl)ncnc1N/N=C/c1cccnc1	8	13	-12	4	3	.	.	.
CC(=O)Nc1cc(-c2ccc(CO)cc2)cn2c(-c3cccc(C(F)(F)F)c3)cnc12	.	.	46*	5	.	24	-1	-9
COc1ccc(/C=N/n2cnn(Cc3ccccc3Cl)c2=S)cc1	15	-11	49*	10	0	45	-1	-11
Cc1ccc(CN2CCC2(C)C(=O)NC2CCc3ccccc32)cc1 (stereo not drawn)	.	.	10	4	.	.	.	.
CCc1nc2ccc(C(=O)NCCOc3ccc(OC)cc3)cn2c1N(C)C(=O)COc1ccccc1	.	.	53*	-3	.	35	1	-1
CC(C)Nc1nc(Cl)nc(N(C#N)CN2C(=O)c3ccccc3C2=O)n1	17	0	56*	20	-2	53*	0	6
Cc1sc(NC(=O)c2ccco2)c(CN2CCN(c3ccccc3)CC2)c1C	1	4	40*	0	-2	16	-1	-11
CCCSc1cc(NCCOC(C)=O)c([N+](=O)[O-])c2nonc12	17	22	8	6	-4	.	.	.
O=S(=O)(Nc1ccccc1-c1ccccc1)c1ccccc1	27	.	9	6	.	.	.	.
COc1ccc(C(=O)NC(C)Cc2c[nH]c3ccccc23)cc1 (stereo not drawn)	.	.	-2	-2	.	.	.	.
CC(NCCS(=O)(=O)c1ccc(Cl)cc1)c1cccc(Cl)c1 (stereo not drawn)	11	20	74*	4	2	38	0	4
COc1ccc(-c2cc(C(=O)N3CCN(c4ccccc4OC)CC3)no2)cc1	11	-6	68*	6	-4	42	-2	-10
Cc1ccccc1Cn1nnc(C(=O)Nc2cccc(C)c2C)c1N	-1	-13	43*	-10	-1	18	1	2
Cc1ccc(SCC(=O)N2CCN(c3ccccn3)CC2)cc1	0	-10	73*	1	-2	50*	3	4
SMILES	CCR6 antag	APJ antag	EBI2 block	CXCR6 inh	APJ ag	EBI2 antag conf	EBI2 ag	bGal counter
COc1ccc(CCNc2cc(-c3ccccc3)nc3ncnn23)cc1	15	5	45*	-3	-2	20	0	6
COc1ccc(-n2cnnc2SCC(=O)NC2CCCc3ccccc32)cc1 (stereo not drawn)	10	4	6	-8	-2	.	.	.
FC(F)(F)c1cnc(N2CCC(=NOCc3ccc(Cl)cc3)CC2)c(Cl)c1	30	12	54*	6	0	7	0	8
CC(NC(=O)c1cccc(S(=O)(=O)N2CCc3ccccc32)c1)c1ccco1 (stereo not drawn)	17	18	7	9	-1	.	.	.
CCC(C)(C)C1CCc2[nH]nc(C(=O)NC3CCCCC3)c2C1 (stereo not drawn)	7	14	43*	2	8	14	0	-4
CNC(=O)c1nc[nH]c1C(=O)NC	1	5	-3	-8	1	.	.	.
CCOC(=O)c1ccc(S(=O)(=O)N2CCN(CCC#N)CC2)cc1	1	-44	-12	-9	-4	.	.	.
Cc1sc2ncnc(N3CCC(C(=O)NNC(=O)COc4ccc(Br)cc4)CC3)c2c1C	1	8	57*	-7	0	36	-1	-9
CC(=NCCc1c(C)[nH]c2ccc(OCc3ccccc3)cc12)C1=C(O)CC(c2ccccc2)CC1=O (stereo not drawn)	8	7	46*	9	0	25	0	5
Cc1nc(CS(=O)(=O)c2ccc(Cl)cc2)cc(Sc2ccccc2Cl)n1	0	-18	71*	6	0	47	0	3
O=C1NC[C@H](CCCCN2CCN(CCC3CCCCC3)C(=O)C2=O)N(CCc2ccc(O)cc2)C1=O	.	.	-2	-13	.	.	.	.
COc1cc2sc3cc(NCC[C@@H]4CCCN4C)ccc3c(=O)c2cc1OC	7	-1	-7	-8	-1	.	.	.
O=[N+]([O-])c1ccc(-c2cnc(SC(c3ccccc3)c3ccccc3)[nH]2)cc1	27	-2	49*	22	-2	38	0	6
COC(=O)[C@]12CCCCC=C1N(CCC1=CCCCC1)C(=O)[C@H](CC(=O)NCC13CC4CC(CC(C4)C1)C3)C2	.	.	19	19	.	.	.	.
O=C(O)c1cccc(CN2C(=O)S/C(=C/c3ccccc3[N+](=O)[O-])C2=O)c1	4	-13	-7	1	6	.	.	.
CCOc1ccc(N2CC(C(=O)Nc3ccc(S(=O)(=O)N4CCCC4)cc3)CC2=O)cc1 (stereo not drawn)	1	1	53*	5	2	44	1	2
O=C1C=C(c2ccc3ccccc3c2)C[C@@H](c2ccc(F)cc2)C1	5	-12	77*	4	-2	43	-1	-8
COCc1cc(=O)[nH]c(Nc2nc3ccccc3o2)n1	0	18	5	16	-1	.	.	.
Cc1ccc(C(=O)NCCOc2ccc(Cl)cc2)cc1	5	5	51*	2	-5	22	-1	-8
CCOc1ccc(-c2c(C(=O)N/N=C/c3c[nH]c4ccccc34)nnn2-c2nonc2N)cc1	-10	-26	23	-3	9	.	.	.
